Measured values from ChEMBL document CHEMBL3877264, “Quinolidene-rhodanine conjugates: Facile synthesis and biological evaluation” (Eur J Med Chem, 2017).
Converted amounts (≈) assume the structure as drawn.

Experiments:
Assay type in all cases: functional
[1] = tested on: Candida albicans; test: Antifungal activity against Candida albicans NCIM 3471 by standard agar method
Procedure, shortened: (§1)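 MICs determined by standard agar method; DMSO as solvent control.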

[2] = tested on: Bacillus subtilis; test: Growth inhibition of Bacillus subtilis NCIM 2079 at 10 ug/ml measured after 12 hrs relative to control; conditions: NCIM 2079, 12 h, read-out: GI
Procedure, shortened: (§2)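 Bacteria grown in LB at 37 °C and 180 rpm to OD 1. Compounds added to wells, then 0.1% inoculum of 1 OD culture (620 nm). Growth read as OD at 620 nm after 8 h for gram-negative and after 12 h for gram-positive strains.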

[3] = tested on: Staphylococcus aureus; test: Growth inhibition of Staphylococcus aureus NCIM 2010 at 3 ug/ml measured after 12 hrs relative to control; conditions: NCIM 2010, 12 h, read-out: GI; procedure, shortened: as §2
[4] = tested on: Pseudomonas fluorescens; test: Antibacterial activity against Pseudomonas fluorescens NCIM 2036 measured after 8 hrs; conditions: NCIM 2036, 8 h; procedure, shortened: as §2
[5] = tested on: Mycobacterium tuberculosis; test: Growth inhibition of Mycobacterium tuberculosis H37Ra ATCC 25177 at dormant stage measured after 12 days by XTT dye based two fold dilution method; conditions: H37Ra ATCC 25177, 288 h
Procedure, shortened: (§3)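 MTB H37Ra was grown in Dubos medium, then exposed in Mycobacterium pheli minimal medium (pH 6.6) to compounds dissolved in DMSO. The assay ended on day 8 (active) or day 12 (dormant). Viable cells were measured by XTT reduction menadione assay at 470 nm, blank-corrected, relative to vehicle control. Triplicates were expressed as mean ± SD. MIC came from dose-response curves.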

[6] = tested on: Mycobacterium tuberculosis; test: Growth inhibition of Mycobacterium bovis BCG ATCC 35743 at dormant stage measured after 12 days by nitrate reductase dye based two fold dilution method; conditions: BCG str. ATCC 35743, 288 h
Procedure, shortened: (§4)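 M. bovis BCG was grown in Dubos medium and assayed in Mycobacterium pheli minimal medium (pH 6.6), with compounds from DMSO stocks. Incubation lasted 8 days for active and 12 days for dormant cultures. Viability was read by nitrate reductase at 540 nm against cell-free blanks, with vehicle set as 100% growth. Primary screen was at 30, 10 and 3 µg/ml, in triplicate, mean ± SD. MIC was taken from dose-response curves.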

[7] = tested on: Staphylococcus aureus; test: Growth inhibition of Staphylococcus aureus NCIM 2010 at 30 ug/ml measured after 12 hrs relative to control; conditions: NCIM 2010, 12 h, read-out: GI; procedure, shortened: as §2
[8] = tested on: Escherichia coli; test: Antibacterial activity against Escherichia coli NCIM 2688 measured after 8 hrs; conditions: NCIM 2688, 8 h; procedure, shortened: as §2
[9] = tested on: Staphylococcus aureus; test: Antibacterial activity against of Staphylococcus aureus NCIM 2010 measured after 12 hrs; conditions: NCIM 2010, 12 h; procedure, shortened: as §2
[10] = tested on: Pseudomonas fluorescens; test: Growth inhibition of Pseudomonas fluorescens NCIM 2036 at 10 ug/ml measured after 8 hrs relative to control; conditions: NCIM 2036, 8 h, read-out: GI; procedure, shortened: as §2
[11] = tested on: Escherichia coli; test: Growth inhibition of Escherichia coli NCIM 2688 at 30 ug/ml measured after 8 hrs relative to control; conditions: NCIM 2688, 8 h, read-out: GI; procedure, shortened: as §2
[12] = tested on: Pseudomonas fluorescens; test: Growth inhibition of Pseudomonas fluorescens NCIM 2036 at 30 ug/ml measured after 8 hrs relative to control; conditions: NCIM 2036, 8 h, read-out: GI; procedure, shortened: as §2
[13] = tested on: Mycobacterium tuberculosis; test: Growth inhibition of Mycobacterium bovis BCG ATCC 35743 at dormant stage at 3 ug/ml measured after 12 days by nitrate reductase dye based two fold dilution method relative to control; conditions: BCG str. ATCC 35743, 288 h, read-out: GI; procedure, shortened: as §4
[14] = tested on: Aspergillus niger; test: Antifungal activity against Aspergillus niger NCIM 1196 by standard agar method; procedure, shortened: as §1
[15] = tested on: Bacillus subtilis; test: Antibacterial activity against Bacillus subtilis NCIM 2079 measured after 12 hrs; conditions: NCIM 2079, 12 h; procedure, shortened: as §2
[16] = tested on: Staphylococcus aureus; test: Growth inhibition of Staphylococcus aureus NCIM 2010 at 10 ug/ml measured after 12 hrs relative to control; conditions: NCIM 2010, 12 h, read-out: GI; procedure, shortened: as §2
[17] = tested on: Mycobacterium tuberculosis; test: Growth inhibition of Mycobacterium tuberculosis H37Ra ATCC 25177 at active stage measured after 8 days by XTT dye based two fold dilution method; conditions: H37Ra ATCC 25177, 192 h; procedure, shortened: as §3
[18] = tested on: Bacillus subtilis; test: Growth inhibition of Bacillus subtilis NCIM 2079 at 3 ug/ml measured after 12 hrs relative to control; conditions: NCIM 2079, 12 h, read-out: GI; procedure, shortened: as §2
[19] = tested on: Escherichia coli; test: Growth inhibition of Escherichia coli NCIM 2688 at 3 ug/ml measured after 8 hrs relative to control; conditions: NCIM 2688, 8 h, read-out: GI; procedure, shortened: as §2
[20] = tested on: Mycobacterium tuberculosis; test: Growth inhibition of Mycobacterium bovis BCG ATCC 35743 at dormant stage at 10 ug/ml measured after 12 days by nitrate reductase dye based two fold dilution method relative to control; conditions: BCG str. ATCC 35743, 288 h, read-out: GI; procedure, shortened: as §4
[21] = tested on: Aspergillus flavus; test: Antifungal activity against Aspergillus flavus NCIM 539 by standard agar method; procedure, shortened: as §1
[22] = Antifungal activity against Fusarium oxysporum NCIM 1332 by standard agar method; procedure, shortened: as §1
[23] = tested on: Mycobacterium tuberculosis; test: Growth inhibition of Mycobacterium bovis BCG ATCC 35743 at dormant stage at 30 ug/ml measured after 12 days by nitrate reductase dye based two fold dilution method relative to control; conditions: BCG str. ATCC 35743, 288 h, read-out: GI; procedure, shortened: as §4
[24] = tested on: Escherichia coli; test: Growth inhibition of Escherichia coli NCIM 2688 at 10 ug/ml measured after 8 hrs relative to control; conditions: NCIM 2688, 8 h, read-out: GI; procedure, shortened: as §2
[25] = Antifungal activity against Cryptococcus neoformans NCIM 576 by standard agar method; procedure, shortened: as §1
[26] = tested on: Mycobacterium tuberculosis; test: Growth inhibition of Mycobacterium bovis BCG ATCC 35743 at active stage measured after 8 days by nitrate reductase dye based two fold dilution method; conditions: BCG str. ATCC 35743, 192 h; procedure, shortened: as §4
[27] = tested on: Bacillus subtilis; test: Growth inhibition of Bacillus subtilis NCIM 2079 at 30 ug/ml measured after 12 hrs relative to control; conditions: NCIM 2079, 12 h, read-out: GI; procedure, shortened: as §2
[28] = tested on: Pseudomonas fluorescens; test: Growth inhibition of Pseudomonas fluorescens NCIM 2036 at 3 ug/ml measured after 8 hrs relative to control; conditions: NCIM 2036, 8 h, read-out: GI; procedure, shortened: as §2

SMILES	MIC [1]	inhibition of growth at 10 µg/mL [2]	inhibition of growth at 3 µg/mL [3]	MIC [4]	IC50 [5]	IC90 [5]	IC50 [6]	IC90 [6]	inhibition of growth at 30 µg/mL [7]	MIC [8]	MIC [9]	inhibition of growth at 10 µg/mL [10]	inhibition of growth at 30 µg/mL [11]	inhibition of growth at 30 µg/mL [12]	inhibition of growth at 3 µg/mL [13]	MIC [14]	MIC [15]	inhibition of growth at 10 µg/mL [16]	IC50 [17]	IC90 [17]	also measured
Cc1ccc2cc(/C=C3\SC(=S)N(CCC(=O)O)C3=O)c(Cl)nc2c1	25 µg/mL (≈ 63.6 µM)	-5.45%	-6.25%	> 30 µg/mL	> 30 µg/mL	> 30 µg/mL	> 30 µg/mL	> 30 µg/mL	-15%	> 30 µg/mL	> 30 µg/mL	17.1%	10.3%	6.75%	19.1%	150 µg/mL (≈ 382 µM)	> 30 µg/mL	-17.8%	> 30 µg/mL	> 30 µg/mL	inhibition of growth at 3 µg/mL [18]: -6.11%; inhibition of growth at 3 µg/mL [19]: 18.5%; inhibition of growth at 10 µg/mL [20]: 7.51%; MIC [21]: 150 µg/mL (≈ 382 µM); MIC [22]: 100 µg/mL (≈ 255 µM); inhibition of growth at 30 µg/mL [23]: -9.18%; inhibition of growth at 10 µg/mL [24]: 28.8%; MIC [25]: 150 µg/mL (≈ 382 µM); IC50 [26]: > 30 µg/mL; IC90 [26]: > 30 µg/mL; inhibition of growth at 30 µg/mL [27]: -7.94%; inhibition of growth at 3 µg/mL [28]: 5.88%
CCOc1ccc2nc(Cl)c(/C=C3\SC(=S)N(CCC(=O)O)C3=O)cc2c1	200 µg/mL (≈ 473 µM)	-8.28%	-5.78%	> 30 µg/mL	> 30 µg/mL	> 30 µg/mL	> 30 µg/mL	> 30 µg/mL	-27.7%	> 30 µg/mL	> 30 µg/mL	-40.5%	14.8%	7.19%	21.5%	175 µg/mL (≈ 414 µM)	> 30 µg/mL	-39.4%	> 30 µg/mL	> 30 µg/mL	inhibition of growth at 3 µg/mL [18]: -2.45%; inhibition of growth at 3 µg/mL [19]: 5.32%; inhibition of growth at 10 µg/mL [20]: 33%; MIC [21]: 100 µg/mL (≈ 236 µM); MIC [22]: 125 µg/mL (≈ 296 µM); inhibition of growth at 30 µg/mL [23]: 32.5%; inhibition of growth at 10 µg/mL [24]: 7.42%; MIC [25]: 175 µg/mL (≈ 414 µM); IC50 [26]: > 30 µg/mL; IC90 [26]: > 30 µg/mL; inhibition of growth at 30 µg/mL [27]: -4.16%; inhibition of growth at 3 µg/mL [28]: -85%
Cc1ccc2nc(Cl)c(/C=C3\SC(=S)N(CCC(=O)O)C3=O)cc2c1	50 µg/mL (≈ 127 µM)	-25.6%	-9.82%	> 30 µg/mL	> 30 µg/mL	> 30 µg/mL	> 30 µg/mL	> 30 µg/mL	-19.6%	> 30 µg/mL	> 30 µg/mL	1.64%	-49%	-6.24%	-7.58%	100 µg/mL (≈ 255 µM)	> 30 µg/mL	-13.6%	> 30 µg/mL	> 30 µg/mL	inhibition of growth at 3 µg/mL [18]: -20.6%; inhibition of growth at 3 µg/mL [19]: -37.5%; inhibition of growth at 10 µg/mL [20]: -7.25%; MIC [21]: 150 µg/mL (≈ 382 µM); MIC [22]: 100 µg/mL (≈ 255 µM); inhibition of growth at 30 µg/mL [23]: -14.8%; inhibition of growth at 10 µg/mL [24]: -47.6%; MIC [25]: 175 µg/mL (≈ 445 µM); IC50 [26]: > 30 µg/mL; IC90 [26]: > 30 µg/mL; inhibition of growth at 30 µg/mL [27]: -31.1%; inhibition of growth at 3 µg/mL [28]: 5.35%
